Source: PubChem BioAssay
S100A4 inh HTS: blocks human S100A4 binding to myosin IIA peptide; P26447; S100A4/TAMRA-MyoIIA peptide fluorescence polarization; inhibition, % at 10.7 µM; 360,000 tested, 0.14% active; AID 652163;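 active means mean inhibition of at least 70% across replicates, with every replicate also reaching that level; inconclusive means mean inhibition reaches 70% but some replicates fall short; inactive means mean inhibition below 70%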
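Test system – S100A4 monomer (human) · Compound – single-point compound testing · Schedule – 5 min incubation before reading · Probe or stimulus – TAMRA-labelled myosin IIA heavy-chain peptide probe, 5 nM · Benchmarks – neutral control DMSO, positive control TFP · Medium – Calcium-containing HEPES buffer, pH 7.2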
AF4-AF9 inh: inhibitors of human MLL-AF4/AF9 interaction; P42568; AlphaScreen, biotin-AF4 peptide binding to FLAG-AF9; inhibition, % at 10 µM; 350,000 tested, 0.47% active; AID 651704;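 active means every replicate reaching a set inhibition limit, whatever the replicate mean, cut at about 25% in these data; inconclusive means mean inhibition reaches that limit but some replicates miss it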;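 further: 0% = plate neutral control median and 100% = total signal loss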
Target sequence (P42568 whole entry, looked up): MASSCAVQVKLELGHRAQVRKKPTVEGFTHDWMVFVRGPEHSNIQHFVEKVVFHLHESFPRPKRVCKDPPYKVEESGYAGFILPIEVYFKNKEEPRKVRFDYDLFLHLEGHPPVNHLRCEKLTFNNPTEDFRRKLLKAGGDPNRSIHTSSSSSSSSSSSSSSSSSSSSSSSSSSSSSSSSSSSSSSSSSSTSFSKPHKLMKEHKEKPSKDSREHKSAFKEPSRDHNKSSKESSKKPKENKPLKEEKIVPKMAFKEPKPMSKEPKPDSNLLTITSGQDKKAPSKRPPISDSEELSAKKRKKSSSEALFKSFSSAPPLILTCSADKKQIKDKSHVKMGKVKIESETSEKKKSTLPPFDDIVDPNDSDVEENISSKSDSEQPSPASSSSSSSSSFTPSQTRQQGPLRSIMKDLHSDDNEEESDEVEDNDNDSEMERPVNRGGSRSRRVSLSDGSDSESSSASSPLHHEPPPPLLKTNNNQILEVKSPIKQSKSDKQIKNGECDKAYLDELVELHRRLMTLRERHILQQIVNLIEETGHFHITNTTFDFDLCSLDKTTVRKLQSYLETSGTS
DENV2 CPE rescue: inhibitors of DENV2 cytopathic effect; 350,000 tested, 1.7% active; CPE inhibition, % at 9.99 µM; DENV2-infected cells, cytopathic effect rescue, plate reader; AID 651640; in the data active means CPE inhibition above about 20%, passing the limit was not always enough; inconclusive means no clear call, values can overlap the other calls; tested in BHK-21 cells;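 further: 0% = median of neutral control wells and 100% = median of positive control wells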
CaV13 ICDI inh: Disruptors of the CACNA1D IQ motif to Ca2+-dependent inactivation inhibitor domain association, primary screening, Förster resonance energy transfer in intact living …. HEK cells, CFP/YFP FRET ICDI-IQ, plate reader, 10 min; percent FRET-ratio fall versus neutral wells. inhibition, % at 12.3 µM. 340,000 tested, 0.098% active. AID 743397;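 active means mean replicate inhibition of at least 30% and at least 1% of replicates passing that level; inconclusive means only one of the two criteria is met; inactive means neither criterion is met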;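 further: 0% = median of the neutral control wells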
SIRT5 block: blocks human SIRT5 desuccinylation of peptide. Q9NXA8. Purified SirT5, succinyl-peptide AMC, trypsin-coupled fluorescence. inhibition, % at 15 µM. 330,000 tested, 1.1% active; in the data active means inhibition above about 15%; inconclusive means no clear call, values can overlap the other calls
* = called active by the depositor; u = inconclusive; x = no result shown. Compounds with a hit are over-represented: about 2.7% of the library has one in this group of screens.

SMILES	S100A4 inh HTS	AF4-AF9 inh	DENV2 CPE rescue	CaV13 ICDI inh	SIRT5 block
C[C@H](CO)N1C[C@H](C)[C@H](CN(C)CC2CC2)Oc2cc(C#Cc3ccc(F)cc3)ccc2S1(=O)=O	5	3	3	x	17*
COc1cccc(-c2ccc([C@@H]3[C@@H](CO)N4C(=O)CN(C(=O)C5CCC5)C[C@H]34)cc2)c1	3	4	-7	x	0
Cc1noc(C)c1NC(=O)Nc1ccc2c(c1)C(=O)N([C@@H](C)CO)C[C@@H](C)[C@@H](CN(C)C(=O)NC1CCCCC1)OCCCC[C@@H](C)O2	-18	2	11	x	-2
CN(C)C(=O)c1cccc(-c2ccc3c(c2)[C@H]2[C@H](CCN2C(=O)C2CCC2)[C@H](CO)N3)c1	6	3	3	x	8
C[C@@H]1CN([C@H](C)CO)C(=O)c2cc(C#Cc3ccccc3F)cnc2O[C@H]1CN(C)C(=O)C1CCOCC1	-5	-1	35*	x	1
COCC(=O)N1C[C@H]2[C@@H](c3ccccc31)[C@H](CO)N2C(=O)C1CCCCC1	x	x	-6	x	x
Cc1ccc(S(=O)(=O)N(C)C[C@H]2Oc3ncc(-c4ccncc4)cc3C(=O)N([C@@H](C)CO)C[C@@H]2C)cc1	-3	0	1	x	32*
O=C(C[C@H]1C[C@@H]2c3cc(NC(=O)NC4CCCC4)ccc3O[C@@H]2[C@@H](CO)O1)NCc1ccccn1	1	-6	17	x	-1
COc1ccc(NS(=O)(=O)c2ccc(C)c(NC(=O)CN3C(=O)NC4(CCCC4)C3=O)c2)cc1	-10	41*	-5	-14	-5
Cc1ccc(N(CC(=O)NC2CCCCC2C)S(=O)(=O)c2c(C)noc2C)cc1 (configuration not stated)	-1	0	19	-17	1
O=C(O)C[C@H]1C=C[C@@H](NC(=O)CCN2CCCCC2)[C@H](CO)O1	19	-1	-8	x	-6
CC(=O)c1ccc(OCC(=O)Nc2ccc(N3CCCCC3)cc2)cc1	-3	26*	5	-4	-3
C[C@@H]1CN([C@H](C)CO)C(=O)c2cc(C3=CCCC3)cnc2O[C@@H]1CN(C)Cc1ccc(F)cc1	105*	-4	2	x	3
CCCNC(=O)C1CC(=O)N(c2ccc(OCC)cc2)C1 (configuration not stated)	1	0	4	-1	0
CC(=O)N1[C@H](CO)[C@@H](c2ccccc2)[C@H]1CN(C(=O)NC(C)C)C1CCCC1	21	-2	-5	x	-2
COc1ccc2c3c(n(C)c2c1)[C@H](CO)N(C(=O)C1CCCC1)CC31CN(Cc2cccc(F)c2)C1	8	u	15	x	x
CCN1CCN(CCNC(=O)c2ccc3nc(-c4cccc(C)c4)c(-c4cccc(C)c4)nc3c2)CC1	-3	28*	-1	-14	-11
COc1ccc(S(=O)(=O)N(C)C[C@H]2OCCCC[C@H](C)Oc3ccc(NC(=O)Nc4ccccc4)cc3C(=O)N([C@@H](C)CO)C[C@@H]2C)cc1	x	x	2	x	x
CCOC(=O)CN1CC23C=CC(O2)C(C(=O)NCCc2ccccc2)C3C1=O (configuration not stated)	24	-1	22*	0	x
C[C@H](CO)N1C[C@H](C)[C@@H](CN(C)CC2CC2)Oc2ccc(NS(=O)(=O)c3ccccc3)cc2C1=O	4	-1	u	x	0
COC(=O)C[C@H]1CC[C@@H]2[C@@H](COc3ccc(NS(=O)(=O)c4cccc(F)c4)cc3C(=O)N2C)O1	1	-2	18	x	-6
C[C@H](CO)N1C[C@H](C)[C@H](CN(C)S(C)(=O)=O)OCCCC[C@H](C)Oc2ccc(NC(=O)c3ccncc3)cc2C1=O	x	x	-1	x	x
C[C@@H]1CN([C@H](C)CO)C(=O)c2cccc(NS(=O)(=O)c3ccc(F)cc3)c2O[C@H]1CN(C)Cc1ccc(Cl)c(Cl)c1	8	4	-8	x	12
CC(Sc1ccccc1)C(=O)NCC(c1ccco1)N1CCCCC1 (configuration not stated)	-9	-3	107*	-4	4
COc1cccc(CN(C)C(=O)c2ccc(S(=O)(=O)Nc3cccc(C)c3C)cc2)c1OC	6	4	0	-7	17*
SMILES	S100A4 inh HTS	AF4-AF9 inh	DENV2 CPE rescue	CaV13 ICDI inh	SIRT5 block
CCCN(C)C[C@@H]1OCCCC[C@H](C)Oc2ccc(NC(=O)Cc3ccccc3)cc2C(=O)N([C@@H](C)CO)C[C@@H]1C	16	7	35*	x	0
CCOc1ccccc1NC1=C(Cl)C(=O)N(Cc2ccccc2)C1=O	x	x	x	0	x
CC(C)(C)S(=O)N1Cc2cc(C(=O)NCc3ccc4c(c3)OCO4)nc(-c3cccc(-c4cccc(F)c4)c3)c2[C@@H]1CCO (some centres not stated)	-22	0	24*	x	2
COC(=O)C1=CN(CC2CCCO2)C=C(C(=O)OC)C1c1cccc(O)c1 (configuration not stated)	4	-1	1	83*	-29
C[C@H]1CN([C@@H](C)CO)C(=O)Cc2cc(NC(=O)Cn3cnnn3)ccc2O[C@@H]1CN(C)Cc1ccncc1	-1	-3	-8	x	1
CCCCCCN1CCN(C2CN(Cc3ccc(F)cc3)S(=O)(=O)C2)CC1 (configuration not stated)	-3	4	31*	x	-2
COc1cccc(NC(=O)CN(C)C(=O)CCCc2nc3ccccc3s2)c1	2	u	25*	-4	0
COCC(=O)Nc1ccc2c(c1)C(=O)N(C)C[C@@H](OC)[C@H](C)CN(C(=O)c1ccccc1)[C@@H](C)CO2	-2	-1	x	x	2
Cc1cc(N(C)C(=O)c2ccc3c(c2)S(=O)(=O)c2cc(Cl)ccc2C3=O)c(C(F)(F)F)o1	0	0	49*	-5	x
COc1ccc(S(=O)(=O)N(C)C[C@@H]2Oc3c(NC(=O)Nc4ccc5c(c4)OCO5)cccc3C(=O)N([C@@H](C)CO)C[C@@H]2C)cc1	5	5	27*	x	4
Cc1noc(C)c1S(=O)(=O)N(C)C[C@@H]1Oc2ccc(NC(=O)Cn3cnnn3)cc2CC(=O)N([C@H](C)CO)C[C@@H]1C	3	-2	5	x	1
COc1ccc(Cl)cc1N1C(=O)CC(N2CCN(S(=O)(=O)c3ccccc3F)CC2)C1=O (configuration not stated)	-2	0	37*	-4	-1
Cc1noc(C)c1NC(=O)N[C@@H]1CC[C@H](CCNC(=O)C2CC2)O[C@@H]1CO	-24	-1	3	x	1
C[C@@H]1CCCCO[C@H](CN(C)C(=O)Nc2ccc(F)cc2)[C@H](C)CN([C@H](C)CO)C(=O)c2cc(NS(=O)(=O)c3cccs3)ccc2O1	10	-8	68*	x	2
NC(=S)c1cc2ccc(O)cc2oc1=O	x	x	x	13	x
O=C(C[C@H]1CC[C@H]2[C@@H](COC[C@H](O)CN2C(=O)Nc2ccc(F)cc2)O1)NCCc1ccncc1	9	0	0	x	18*
CCOC(=O)[C@@H]1[C@H]2COc3ccc(Br)cc3[C@H]2N2C(=O)N(c3ccc(C)cc3)C(=O)[C@]12C	-7	5	4	-9	-2
